Results published in ChEMBL document CHEMBL1629457 (J Med Chem, 2010).
Bridge positions count the residues as written; N and C are the ends. Peptide text beside a SMILES is read from it.

Experiments:
Oxytocin receptor [1] = target: T1, Oxytocin receptor (Homo sapiens, UniProt P30559); test: Activity at oxytocin receptor expressed in COS1 cells assessed as IP-one generation by HTRF assay; assay type: cell-based, COS-1
T1 sequence (P30559 whole entry): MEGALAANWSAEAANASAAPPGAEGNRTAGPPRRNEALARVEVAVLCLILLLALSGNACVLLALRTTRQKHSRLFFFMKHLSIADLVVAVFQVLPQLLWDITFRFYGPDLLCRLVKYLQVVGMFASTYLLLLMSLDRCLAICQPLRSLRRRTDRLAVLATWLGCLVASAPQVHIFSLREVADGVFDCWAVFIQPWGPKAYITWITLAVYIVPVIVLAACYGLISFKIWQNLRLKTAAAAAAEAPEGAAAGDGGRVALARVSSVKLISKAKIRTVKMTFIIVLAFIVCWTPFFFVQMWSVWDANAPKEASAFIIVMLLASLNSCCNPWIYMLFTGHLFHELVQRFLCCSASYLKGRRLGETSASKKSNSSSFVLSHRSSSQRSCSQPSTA
Summary of the method: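 Human OTR transiently transfected into COS-1 cells (Lipofectamine2000, DNA ratio 2); assayed 48 h post-transfection. Cells stimulated with increasing compound concentrations in HEPES buffer containing 50 mM LiCl, pH 7.4, 1 h at 37 °C, 5% CO2. Lysed with HTRF reagents (Eu cryptate anti-IP-one antibody, d2-IP-one), 1 h room temperature. Read 665/590 nm after 340 nm excitation. EC50; triplicates, n = 3-6.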

Oxytocin receptor [2] = target: T1, Oxytocin receptor; test: Displacement of [3H]OT from oxytocin receptor expressed in COS1 cells; assay type: cell-based, COS-1
Summary of the method: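 Membranes from COS-1 cells transiently transfected with OTR, harvested 48 h post-transfection; 5 μg protein per well. Incubated with 2 nM [3H]OT and competitor (10 pM to 10 μM) on scintillation proximity beads in buffer with 0.1% BSA. Shaken 1 h at room temperature, then scintillation counted.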

[3] = Half life in […] by LC/MS and RP-HPLC method; assay type: ADME, cell-free, Serum; details: human
Summary of the method: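 Human plasma pre-warmed 30 min at 37 °C. Peptide (0.3 mM stock in 0.1 M phosphate, pH 7.2) added at 50 μL per 300 μL plasma, then incubated at 37 °C. Samples taken at 1, 2, 3, 4, 12, 24 and 48 h and quenched in ACN/NaCl/TFA extraction buffer. Analysed by RP-HPLC and LC-MS. Half-life from a one-phase decay fit, n = 3-6.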

SMILES | EC50 (Oxytocin receptor [1]) | Ki (Oxytocin receptor [2]) | half-life [3]
CC[C@H](C)[C@@H]1NC(=O)[C@H](Cc2ccc(O)cc2)NC(=O)[C@@H](N)CS[Se]C[C@@H](C(=O)N2CCC[C@H]2C(=O)N[C@@H](CC(C)C)NCC(N)=O)NC(=O)[C@H](CC(N)=O)NC(=O)[C@H](CCC(N)=O)NC1=O | 154 nM | 0.72 nM | –
CC[C@H](C)[C@@H]1NC(=O)[C@H](Cc2ccc(O)cc2)NC(=O)[C@@H](N)C[Te][Te]C[C@@H](C(=O)N2CCC[C@H]2C(=O)N[C@@H](CC(C)C)NCC(N)=O)NC(=O)[C@H](CC(N)=O)NC(=O)[C@H](CCC(N)=O)NC1=O | 27.3 nM | 7.6 nM | 24.2 h
CC[C@H](C)[C@@H]1NC(=O)[C@H](Cc2ccc(O)cc2)NC(=O)[C@@H]2CSSC[C@H](NC(=O)[C@H](CC(N)=O)NC(=O)[C@H](CCC(N)=O)NC1=O)C(=O)N1CCC[C@H]1C(=O)N[C@@H](CC(C)C)C(=O)NCC(=O)N2 | > 100000 nM | 1400 nM | > 48 h
CC[C@@H](C)[C@H]1NC(=O)[C@@H](CCC(N)=O)NC(=O)[C@@H](CC(N)=O)NC(=O)[C@H](NC(=O)[C@H]2CCCN2C(=O)[C@@H](CC(C)C)NC(=O)CN)CSSC[C@H](C(=O)O)NC(=O)[C@@H](Cc2ccc(O)cc2)NC1=O | > 100000 nM | > 100000 nM | 5.5 h
CC[C@H](C)[C@@H]1NC(=O)[C@H](Cc2ccc(O)cc2)NC(=O)[C@@H]2CSSC[C@H](NC(=O)[C@H](CC(N)=O)NC(=O)[C@H](CCC(N)=O)NC1=O)C(=O)N1CCC[C@H]1C(=O)N[C@@H](CC(C)C)C(=O)NCC(=O)N[C@@H](C)C(=O)NCC(=O)N[C@@H](C)C(=O)NCC(=O)N[C@@H](C)C(=O)NCC(=O)N2 (cyclo(AGAGAGCYIQNCPLG); disulfide 7-12) | > 100000 nM | > 100000 nM | > 48 h
CC[C@H](C)[C@@H]1NC(=O)[C@H](Cc2ccc(O)cc2)NC(=O)[C@@H](N)CSSC[C@@H](C(=O)N2CCC[C@H]2C(=O)N[C@@H](CC(C)C)C(=O)NCC(N)=O)NC(=O)[C@H](CC(N)=O)NC(=O)[C@H](CCC(N)=O)NC1=O [OXYTOCIN] | – | – | 11.6 h
NC(=O)CC[C@@H]1NC(=O)[C@H](Cc2ccccc2)NC(=O)[C@H](Cc2ccc(O)cc2)NC(=O)[C@@H](N)CSSC[C@@H](C(=O)N2CCC[C@H]2C(=O)N[C@@H](CCCN=C(N)N)C(=O)NCC(N)=O)NC(=O)[C@H](CC(N)=O)NC1=O [VASOPRESSIN] | – | – | 1.7 h
